Here are results for two substances from PMC8387982 (ACS Omega, 2021).

One data set relates to P. aeruginosa ATCC 27853. Description: Checkerboard FIC with conventional antibiotics. It counts as cell-based, Pseudomonas aeruginosa. As to conditions: in combination with rifampicin. In outline: (§1)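 Checkerboard assay: test compound and antibiotic mixed at 2× their MICs, then 2-fold serial dilutions made in MHB. Equal volume of bacteria (1×10^6 CFU/mL) added and incubated 18–24 h at 37 °C. Growth read as in the MIC assay. FIC = (MIC peptide in combination/MIC peptide alone) + (MIC antibiotic in combination/MIC antibiotic alone). Interpretation: ≤0.5 synergy; 0.5–1 additive; 1.0–<4.0 indifference; ≥4 antagonism.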

The test system of the next data set is E. coli ATCC 25922. In words: Checkerboard FIC with conventional antibiotics. It counts as cell-based, Escherichia coli. In outline: as §1
For data set [1], the system named is K. pneumoniae ATCC 700603. In words: Checkerboard FIC with conventional antibiotics. It is filed as cell-based, Klebsiella pneumoniae. In outline: as §1
The test system of data set [2] is bacteria (S. aureus, B. subtilis, E. coli, P. aeruginosa, K. pneumoniae). Description: Geometric mean of the peptide MICs. It counts as cell-based. As to conditions: over the five bacterial strains. In outline:
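Broth microdilution: single colony grown in MHB at 37 °C for 16–24 h. Log-phase culture diluted to 1×10^6 CFU/mL and mixed with equal volumes of serially diluted test compound. […] At least three independent experiments, each with three technical replicates. Geometric mean of MICs across strains computed.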

The test system of the next data set is human erythrocytes. Description: Hemolytic assay. It is filed as cell-based. To be noted: concentration causing 10% hemolysis of erythrocytes; 1 h, 37 °C.
The test system of data set [3] is human glomerular mesangial cell (GMC) line. Description: MTT cytotoxicity assay. It counts as cell-based. As to conditions: read-out: IC50 for GMC, 12 h, peptides 1-256 μM. In outline:
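MTT assay: human GMC cells seeded at 1.0×10^4 cells/well and exposed to test compound (1–256 μM) for 12 h at 37 °C, 5% CO2. Then 0.5 mg/mL MTT added for 4 h at 37 °C; formazan dissolved in DMSO and read at 570 nm. At least three independent experiments, each with three technical replicates.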
On the technique in general: Formazan colour is commonly taken as a measure of viable cells.

Data set [4] in a line: Circular dichroism, α-helical content. It is filed as physicochemical. In outline:
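CD spectra recorded at 25 °C in a 1.0 mm quartz cell over 190–260 nm (50 nm/min, 1 nm bandwidth, 1 s response). Test compound at 50 μM final in deionized water or 50% TFE. Observed ellipticity corrected for buffer and converted to mean residue ellipticity using peptide concentration, path length and residue number.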
(Circular dichroism is the unequal absorption of left and right circularly polarised light.)

Some results are limits rather than exact numbers.

With polymyxin B, the FIC in the data set with P. aeruginosa ATCC 27853 was 0.3125; with E. coli ATCC 25922 (in combination with gentamicin), 0.3125; in the data set with E. coli ATCC 25922 (in combination with rifampicin) it was 0.125; in data set [1] (in combination with gentamicin) it was 0.5; in data set [1] (in combination with rifampicin) it was 0.3125.

Broadly, the IC50 is the point on the concentration scale where inhibition reaches its midpoint. As for H-GLLKRIKTLL-NH2 [Anoplin], the “GM (geometric mean of the peptide MICs)” value in data set [2] is 48.50 µM. Also, the “MHC (minimum hemolytic concentration)” value with human erythrocytes was over 256 µM. Further, the IC50 in data set [3] is over 256 µM. Moreover, the “α-helix in 50% TFE” value in data set [4] (CD, 50 μM peptide, 50% TFE, 25 °C) is 82.64%. The substance further registered a α-helix in water in data set [4] (CD, 50 μM peptide, deionized water, 25 °C) of 14.03%. Also, in data set [4] (water environment, result in words), the “α-helical structure in water (CD)” value is on record as “did not show a α-helical structure”.
